Measurements as given in paper PMC6057476 (ACS chemical biology, 2018).

Experiments:
Assay type in all cases: cell-based
[1] = tested on: transcriptome of MCF-7 cells; assay: RNA-Seq global gene expression; settings: MCF-7, RNA-Seq; 10 nM E2 + 1 μM 4OHT or 15 μM R4K1
[2] = tested on: ER-regulated genes PTGES, PR, PS2, EGR3, IGFBP4 in MCF-7 cells; assay: RT-qPCR of ER-regulated native genes, MCF-7; settings: 10 nM E2, 2 hrs
Procedure, shortened: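 MCF-7 cells in charcoal-dextran-stripped 5% FBS were pretreated with test compound (15 μM, 24 h), 4-hydroxytamoxifen (1 μM, 2 h) or DMSO, then with 10 nM 17β-estradiol for 2 h. Total RNA was assayed by RT-qPCR, normalised to 36B4 and converted to fold change versus DMSO vehicle by ΔΔCt. Error bars are SD.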

MCF-7 cells = assay: Proliferation assay; settings: 10 nM estradiol, 24 hours
Procedure, shortened: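 MCF-7 cells in charcoal-dextran-stripped 5% FBS were given vehicle or 15 μM test compound, with or without 10 nM estradiol, starting on day 3. Cells were counted 24 h later by brightfield imaging cytometry. Fold change was taken versus vehicle control over three independent experiments, with error bars as SD.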

| SMILES | reversal of E2-regulated genes of cluster 2 (226 genes) [1] | reversal of E2-regulated genes of cluster 3 (87 genes) [1] | expression of five ER-regulated genes, estradiol [2] | proliferation of MCF-7 cells, estradiol (MCF-7 cells) |
| --- | --- | --- | --- | --- |
| CC/C(=C(\c1ccc(O)cc1)c1ccc(OCCN(C)C)cc1)c1ccccc1 [4OHT, 4-hydroxytamoxifen] | reversed fully | reversed fully | – | – |
| C[C@]12CC[C@@H]3c4ccc(O)cc4CC[C@H]3[C@@H]1CC[C@@H]2O [Estradiol, 17β-estradiol] | – | – | induced expression of each of the five genes | stimulated proliferation |
